The source made the active and inactive calls. No cut-off for these calls is given here.
Tests used:
[1] = test system: RAW264.7; experiment: Cytotoxicity against LPS-stimulated mouse RAW264.7 cells at 20 uM after 24 hrs by MTT assay; type: cell-based; conditions: raw264.7, 24 h
Summary of the method: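 RAW264.7 cells co-treated with test agent (20 μM) and LPS (1 μg/mL) for 24 h; survival read by MTT. Mean ± SD, n = 3; significance versus control group.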

[2] = test system: RAW264.7; experiment: Antiinflammatory activity in mouse RAW264.7 cells assessed as inhibition of LPS-induced NO production at 20 uM after 24 hrs by Griess method; type: functional, cell-based
Summary of the method: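 RAW264.7 cells co-treated with test agent (20 μM) and LPS (1 μg/mL) for 24 h. NO released to medium measured by Griess assay. Hydrocortisone sodium succinate (20 μM) positive control. Mean ± SD, n = 3; significance versus control.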

[3] = test system: RAW264.7; experiment: Antiinflammatory activity in mouse RAW264.7 cells assessed as reduction in LPS-stimulated TNF alpha secretion preincubated for 2 hrs followed by LPS addition and measured after 4 hrs by ELISA; type: functional, cell-based
Summary of the method: (§1)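 RAW264.7 cells pretreated 2 h with test agent (10, 20, 30 μM) or hydrocortisone sodium succinate (20 μM), then LPS (1 μg/mL) for 4 h. TNF-α and IL-6 production measured. Mean ± SD, n = 3; significance versus control group.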

[4] = test system: RAW264.7; experiment: Antiinflammatory activity in mouse RAW264.7 cells assessed as reduction in LPS-induced IL-6 secretion preincubated for 2 hrs followed by LPS addition and measured after 4 hrs by ELISA; type: functional, cell-based; summary of the method: as §1
[5] = test system: RAW264.7; experiment: Antiinflammatory activity in mouse RAW264.7 cells assessed as reduction in LPS-induced iNOS expression after 24 hrs by Western blot analysis; type: functional, cell-based
Summary of the method: (§2)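 RAW264.7 cells co-treated 24 h with LPS (1 μg/mL) plus test agent (10, 20, 30 μM) or hydrocortisone sodium succinate (20 μM). COX-2 and iNOS protein levels determined. Mean ± SD of three independent experiments; significance versus LPS-stimulated group.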

[6] = test system: RAW264.7; experiment: Antiinflammatory activity in mouse RAW264.7 cells assessed as reduction in LPS-induced COX2 protein expression after 24 hrs by Western blot analysis; type: functional, cell-based; summary of the method: as §2
[7] = test system: RAW264.7; experiment: Inhibition of LPS-stimulated NFkappaB activation in mouse RAW264.7 cells assessed as reduction in LPS-induced IkappaB degradation at 10 to 30 uM after 2 hrs by Western blot analysis; type: cell-based
Summary of the method: (§3)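 RAW264.7 cells co-treated 2 h with LPS (1 μg/mL) plus test agent (10, 20, 30 μM) or hydrocortisone sodium succinate (20 μM). IκB phosphorylation and degradation assessed as NF-κB pathway read-out. Mean ± SD, n = 3; significance versus LPS-stimulated group.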

[8] = test system: RAW264.7; experiment: Inhibition of LPS-stimulated NFkappaB activation in mouse RAW264.7 cells assessed as reduction in LPS-induced IkappaB phosphorylation at 10 to 30 uM after 2 hrs by Western blot analysis; type: cell-based; summary of the method: as §3
[9] = test system: RAW264.7; experiment: Antiinflammatory activity in LPS-induced mouse RAW264.7 cells in presence of glucocorticoid receptor antagonist RU-486; type: functional, cell-based
[10] = test system: RAW264.7; experiment: Inhibition of LPS-stimulated NFkappaB activation in mouse RAW264.7 cells assessed as reduction in LPS-induced IkappaB degradation at 20 uM after 2 hrs by Western blot analysis; type: cell-based; summary of the method: as §3
[11] = test system: RAW264.7; experiment: Inhibition of LPS-stimulated NFkappaB activation in mouse RAW264.7 cells assessed as reduction in LPS-induced IkappaB phosphorylation at 20 uM after 2 hrs by Western blot analysis; type: cell-based; summary of the method: as §3
[12] = test system: RAW264.7; experiment: Antiinflammatory activity in mouse RAW264.7 cells assessed as reduction in LPS-induced iNOS expression at 20 uM after 24 hrs by Western blot analysis; type: functional, cell-based; summary of the method: as §2
[13] = test system: RAW264.7; experiment: Antiinflammatory activity in mouse RAW264.7 cells assessed as reduction in LPS-induced COX2 protein expression at 20 uM after 24 hrs by Western blot analysis; type: functional, cell-based; summary of the method: as §2

| Compound | Activity [1] | inhibition [2] | also measured |
| --- | --- | --- | --- |
| CCCCCC(=O)O[C@H]1CC[C@]2(C)[C@H]3C[C@@H](O)[C@@H]4[C@@H]([C@]5(C)CC[C@H](C(C)(C)O)O5)CC[C@@]4(C)[C@]3(C)CC[C@H]2C1(C)C | Non-Toxic | Active |  |
| CC(C)(O)[C@@H]1CC[C@@](C)([C@H]2CC[C@]3(C)[C@@H]2[C@H](O)C[C@@H]2[C@@]4(C)CCC(=O)C(C)(C)[C@@H]4CC[C@]23C)O1 | Non-Toxic | Active |  |
| CC(C)(O)[C@H]1CC[C@@](C)([C@H]2CC[C@]3(C)[C@@H]2[C@H](O)C[C@@H]2[C@@]4(C)CC[C@H](O)C(C)(C)[C@@H]4CC[C@]23C)O1 | Non-Toxic | Active |  |
| CC(C)(O)[C@@H]1CC[C@@](C)([C@H]2CC[C@]3(C)[C@@H]2[C@H](O)C[C@@H]2[C@@]4(C)CC/C(=N\O)C(C)(C)[C@@H]4CC[C@]23C)O1 | Non-Toxic | Active |  |
| CC(C)(O)[C@@H]1CC[C@@](C)([C@H]2CC[C@]3(C)[C@@H]2[C@H](O)C[C@@H]2[C@@]4(C)CC[C@H](O)C(C)(C)[C@@H]4CC[C@]23C)O1 | Non-Toxic | inactive |  |
| CC(C)(O)[C@@H]1CC[C@@](C)([C@H]2CC[C@]3(C)[C@@H]2[C@H](O)C[C@@H]2[C@@]4(C)CC[C@H](N)C(C)(C)[C@@H]4CC[C@]23C)O1 | Non-Toxic | Active |  |
| CC(C)(O)[C@H]1CC[C@@](C)([C@H]2CC[C@]3(C)[C@@H]2C(=N)C[C@@H]2[C@@]4(C)CC[C@H](O)C(C)(C)[C@@H]4CC[C@]23C)O1 | Non-Toxic | inactive |  |
| CC(C)(O)[C@H]1CC[C@@](C)([C@H]2CC[C@]3(C)[C@@H]2[C@@H](N)C[C@@H]2[C@@]4(C)CC[C@H](O)C(C)(C)[C@@H]4CC[C@]23C)O1 | Toxic |  |  |
| CC(C)(O)[C@H]1CC[C@@](C)([C@H]2CC[C@]3(C)[C@@H]2C(=O)C[C@@H]2[C@@]4(C)CC[C@H](O)C(C)(C)[C@@H]4CC[C@]23C)O1 | Non-Toxic | Active |  |
| CC(C)(O)[C@H]1CC[C@@](C)([C@H]2CC[C@]3(C)[C@@H]2/C(=N/O)C[C@@H]2[C@@]4(C)CC[C@H](O)C(C)(C)[C@@H]4CC[C@]23C)O1 | Non-Toxic | inactive |  |
| CCCCCC(=O)O[C@H]1CC[C@]2(C)[C@H]3C[C@@H](O)[C@@H]4[C@@H]([C@]5(C)CC[C@@H](C(C)(C)O)O5)CC[C@@]4(C)[C@]3(C)CC[C@H]2C1(C)C | Non-Toxic | Active |  |
| CC(C)(O)[C@H]1CC[C@@](C)([C@H]2CC[C@]3(C)[C@@H]2[C@H](O)C[C@@H]2[C@@]4(C)CC[C@@H](N)C(C)(C)[C@@H]4CC[C@]23C)O1 | Non-Toxic | Active |  |
| CC(C)(O)[C@H]1CC[C@@](C)([C@H]2CC[C@]3(C)[C@@H]2[C@H](O)C[C@@H]2[C@@]4(C)CC/C(=N\O)C(C)(C)[C@@H]4CC[C@]23C)O1 | Non-Toxic | Active | Activity [3]: Dose-dependent effect; Activity [4]: Dose-dependent effect; Activity [5]: Dose-dependent effect; Activity [6]: Dose-dependent effect; inhibition [7]: Active; inhibition [8]: Active; Activity [9]: Active |
| CC(C)(O)[C@H]1CC[C@@](C)([C@H]2CC[C@]3(C)[C@@H]2[C@@H](O)C[C@@H]2[C@@]4(C)CC[C@H](O)C(C)(C)[C@@H]4CC[C@]23C)O1 |  | inactive |  |
| CC(C)(O)[C@H]1CC[C@@](C)([C@H]2CC[C@]3(C)[C@@H]2[C@H](O)C[C@@H]2[C@@]4(C)CCC(=O)C(C)(C)[C@@H]4CC[C@]23C)O1 | Non-Toxic | Active |  |
| CC(C)(O)[C@H]1CC[C@@](C)([C@H]2CC[C@]3(C)[C@@H]2C(=O)C[C@@H]2[C@@]4(C)CCC(=O)C(C)(C)[C@@H]4CC[C@]23C)O1 | Non-Toxic |  |  |
| C[C@]12CCC(=O)C=C1CC[C@@H]1[C@@H]2[C@@H](O)C[C@@]2(C)[C@H]1CC[C@]2(O)C(=O)COC(=O)CCC(=O)O |  |  | inhibition [10]: Active; inhibition [11]: Active; Activity [12]: Active; Activity [13]: Active |
| CC(C)(O[Si](C)(C)C(C)(C)C)[C@H]1CC[C@@](C)([C@H]2CC[C@]3(C)[C@@H]2[C@H](O)C[C@@H]2[C@@]4(C)CC[C@H](O)C(C)(C)[C@@H]4CC[C@]23C)O1 | Non-Toxic | inactive |  |
| CC(C)(O)[C@H]1CC[C@@](C)([C@H]2CC[C@]3(C)[C@@H]2[C@H](O)C[C@@H]2[C@@]4(C)CC[C@H](N)C(C)(C)[C@@H]4CC[C@]23C)O1 | Non-Toxic | Active |  |

From ChEMBL document CHEMBL4602707, “Synthesis and Structure-Activity Relationship of Pyxinol Derivatives as Novel Anti-Inflammatory Agents” (ACS Med Chem Lett, 2020)
